Activity calls are given as the source filed them. No cut-off for these calls is given here.
What was measured:
HEL [1] = experiment: Growth inhibition of human HEL cells expressing Jak2 V617F mutation at 0.03 to 30 uM after 72 hrs by trypan blue exclusion B assay; assay type: functional, cell-based
How it was run: (§1)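 HEL cells were incubated with graded compound concentrations for 72 h. Viability was determined by trypan blue exclusion.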

BaF3 [2] = experiment: Growth inhibition of mouse BAF3 cells expressing Jak2 V617 mutation at 30 uM after 72 hrs by MTS assay; assay type: functional, cell-based
How it was run: (§2)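 Ba/F3 cells expressing EpoR and Jak2-V617F were incubated with graded compound concentrations for 72 h. Viability was read by MTS assay. Data come from two independent experiments, each in triplicate.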

HEL [3] = experiment: Cell cycle arrest in human HEL cells assessed as decrease in cyclin A expression at 25 uM after 24 hrs by Western blot analysis; assay type: functional, cell-based
How it was run: (§3)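 HEL cells were exposed to 25 μM of each compound for 24 h. Lysates were immunoblotted for cyclin A, cyclin B1 and CDK1, with β-actin as the loading control. Two independent experiments were run.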

HEL [4] = experiment: Cell cycle arrest in human HEL cells assessed as effect on cyclin B1 expression at 25 uM after 24 hrs by Western blot analysis; assay type: functional, cell-based; how it was run: as §3
HEL [5] = experiment: Cell cycle arrest in human HEL cells assessed as effect on CDK1 expression at 25 uM after 24 hrs by Western blot analysis; assay type: functional, cell-based; how it was run: as §3
HEL [6] = experiment: Induction of apoptosis in human HEL cells at 10 uM after 48 hrs by annexinV-propidium iodide staining-based flow cytometric analysis; assay type: functional, cell-based
How it was run: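 HEL cells were exposed to 10 μM of each compound for 48 h, then stained with Annexin V and propidium iodide and analyzed by flow cytometry. Early apoptosis was scored as Annexin V-positive, PI-negative. Data come from two independent experiments, each in triplicate.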

HEL [7] = experiment: Induction of apoptosis in human HEL cells assessed as cleavage of PARP at 25 uM after 24 hrs by Western blot analysis; assay type: functional, cell-based
How it was run: (§4)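 HEL cells were exposed to 25 μM of each compound for 24 h. Cleavage of PARP, caspase-3, Bid and Bim was assessed by Western blot. Two experiments were run for each blot.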

Bone marrow cell [8] = experiment: Anticolonegic activity in mouse bone marrow cells expressing Jak2 V617F mutation assessed as decrease in number of granulocyte/macrophage colony forming units at 25 uM after 24 hrs and measured on day 6; assay type: functional, cell-based
How it was run: (§5)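 Bone marrow cells taken from 6-month-old Jak2-V617F transgenic mice were incubated ex vivo in medium containing 25 μM of each compound for 0, 12 or 24 h. Cells were then washed, plated in methylcellulose (semi-solid) medium and cultured for 6 further days. BFU-E and CFU-GM colonies were counted. Each condition was run in duplicate and compared with the 0 h condition.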

[9] = biological target: Tyrosine-protein kinase JAK2 (Homo sapiens) (UniProt O60674); experiment: Jak2 autophosphorylation at 2.5 uM after 30 mins by Western blot analysis as % of control
[10] = biological target: Tyrosine-protein kinase JAK2 (Homo sapiens) (UniProt O60674); experiment: Jak2-mediated GST-STAT1 phosphorylation at 2.5 uM after 30 mins by Western blot analysis as % of control
HEL [11] = experiment: Growth inhibition of human HEL cells expressing Jak2 V617F mutation after 72 hrs by trypan blue exclusion B assay; assay type: functional, cell-based; how it was run: as §1
HEL [12] = experiment: Growth inhibition of human HEL cells expressing Jak2 V617F mutation at 0.03 to 30 uM by trypan blue exclusion B assay; assay type: functional, cell-based; settings: TDE = time-dependent effect
HEL [13] = experiment: Growth inhibition of human HEL cells expressing Jak2 V617F mutation at 0.85 uM after 72 hrs by trypan blue exclusion B assay; assay type: functional; settings: read-out: GI; how it was run: as §1
HEL [14] = experiment: Growth inhibition of human HEL cells expressing Jak2 V617F mutation at 0.03 to 30 uM at 24 to 72 hrs by trypan blue exclusion B assay; assay type: functional, cell-based
BaF3 [15] = experiment: Growth inhibition of mouse BAF3 cells expressing Jak2 […] mutation after 72 hrs by MTS assay; assay type: functional, cell-based; how it was run: as §2
BaF3 [16] = experiment: Growth inhibition of mouse BAF3 cells expressing Jak2 V617 mutation at 0.03 to 30 uM by MTS assay; assay type: functional, cell-based; settings: TDE = time-dependent effect; how it was run: as §2
[17] = biological target: Tyrosine-protein kinase JAK2 (Homo sapiens) (UniProt O60674); experiment: Inhibition of Jak2-mediated STAT5 phosphorylation at Try694 in human HEL cells at 25 uM after 24 hrs by Western blot analysis; assay type: cell-based
How it was run: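 HEL cells were exposed to 25 μM of each compound for 24 h. Lysates were immunoprecipitated for STAT5 and phospho-STAT5 was detected by Western blot. Densitometry expressed phospho-STAT5 as percent of total, normalized to the DMSO control; n = 4.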

HEL [18] = experiment: Cell cycle arrest in human HEL cells assessed as decrease in cell population at G1 phase at 10 uM after 24 hrs by flow cytometric analysis; assay type: functional, cell-based
How it was run: (§6)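 HEL cells were exposed to 10 μM of each compound for 24 h. DNA content was then analyzed by flow cytometry. Data come from two experiments, each measured in triplicate.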

HEL [19] = experiment: Cell cycle arrest in human HEL cells assessed as increase in cell population at G2 phase at 10 uM after 24 hrs by flow cytometric analysis; assay type: functional, cell-based; how it was run: as §6
HEL [20] = experiment: Cell cycle arrest in human HEL cells assessed as accumulation at G2/M phase at 10 uM after 24 hrs by flow cytometric analysis; assay type: functional, cell-based; how it was run: as §6
HEL [21] = experiment: Induction of apoptosis in human HEL cells assessed as cleavage of caspase-3 at 25 uM after 24 hrs by Western blot analysis; assay type: functional, cell-based; how it was run: as §4
HEL [22] = experiment: Induction of apoptosis in human HEL cells assessed as cleavage of Bim at 25 uM after 24 hrs by Western blot analysis; assay type: functional, cell-based; how it was run: as §4
HEL [23] = experiment: Induction of apoptosis in human HEL cells assessed as cleavage of Bid at 25 uM after 24 hrs by Western blot analysis; assay type: functional, cell-based; how it was run: as §4
Bone marrow cell [24] = experiment: Anticolonegic activity in mouse bone marrow cells expressing Jak2 V617F mutation assessed as decrease in number of erythroid burst forming units at 25 uM after 24 hrs and measured on day 6; assay type: functional, cell-based; how it was run: as §5
Bone marrow cell [25] = experiment: Anticolonegic activity in mouse bone marrow cells expressing Jak2 V617F mutation assessed as decrease in number of erythroid burst forming units at 25 uM after 12 hrs and measured on day 6; assay type: functional, cell-based; how it was run: as §5
Bone marrow cell [26] = experiment: Anticolonegic activity in mouse bone marrow cells expressing Jak2 V617F mutation assessed as decrease in number of granulocyte/macrophage colony forming units at 25 uM after 12 hrs and measured on day 6; assay type: functional, cell-based; how it was run: as §5

Chain of Tyrosine-protein kinase JAK2 (Homo sapiens) (O60674 whole entry): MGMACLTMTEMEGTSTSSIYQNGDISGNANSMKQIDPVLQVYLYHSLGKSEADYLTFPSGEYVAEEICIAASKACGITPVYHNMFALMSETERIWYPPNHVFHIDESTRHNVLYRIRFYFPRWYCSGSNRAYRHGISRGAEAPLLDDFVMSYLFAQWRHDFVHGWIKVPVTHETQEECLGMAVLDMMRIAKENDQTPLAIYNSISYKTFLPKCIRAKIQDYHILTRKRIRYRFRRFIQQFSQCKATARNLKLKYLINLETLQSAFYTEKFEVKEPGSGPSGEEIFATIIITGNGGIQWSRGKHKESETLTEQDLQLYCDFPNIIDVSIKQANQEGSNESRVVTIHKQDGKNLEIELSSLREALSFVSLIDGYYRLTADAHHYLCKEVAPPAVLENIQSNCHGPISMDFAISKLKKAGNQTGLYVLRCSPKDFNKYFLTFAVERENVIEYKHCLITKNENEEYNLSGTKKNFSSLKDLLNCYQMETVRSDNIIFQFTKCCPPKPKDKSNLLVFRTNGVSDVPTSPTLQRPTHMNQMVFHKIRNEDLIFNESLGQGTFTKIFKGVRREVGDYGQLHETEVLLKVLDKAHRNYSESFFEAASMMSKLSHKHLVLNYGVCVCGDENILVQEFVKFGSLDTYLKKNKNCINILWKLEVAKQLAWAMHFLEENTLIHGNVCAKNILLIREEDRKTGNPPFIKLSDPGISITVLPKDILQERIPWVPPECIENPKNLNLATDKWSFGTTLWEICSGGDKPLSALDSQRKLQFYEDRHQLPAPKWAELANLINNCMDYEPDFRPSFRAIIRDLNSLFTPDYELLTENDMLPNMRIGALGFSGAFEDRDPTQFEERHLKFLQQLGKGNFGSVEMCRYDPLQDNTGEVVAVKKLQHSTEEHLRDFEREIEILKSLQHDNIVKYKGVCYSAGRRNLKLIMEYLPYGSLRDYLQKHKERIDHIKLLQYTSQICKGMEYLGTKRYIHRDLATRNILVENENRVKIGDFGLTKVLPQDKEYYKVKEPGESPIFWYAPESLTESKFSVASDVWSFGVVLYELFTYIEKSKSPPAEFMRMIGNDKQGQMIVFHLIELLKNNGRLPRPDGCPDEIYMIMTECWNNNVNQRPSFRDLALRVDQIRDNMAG

SMILES | growth inhibition (GI) (HEL [1]) | Activity (HEL [3]) | Activity (HEL [4]) | Activity (HEL [5]) | Activity (HEL [6]) | Activity (HEL [7]) | Activity (Bone marrow cell [8]) | residual activity [9] | residual activity [10] | Activity (HEL [18]) | Activity (HEL [19]) | Activity (HEL [20]) | Activity (HEL [21]) | Activity (Bone marrow cell [24]) | Activity (Bone marrow cell [25]) | Activity (Bone marrow cell [26]) | further results
CN(C)Cc1ccc(/C=C/c2ccc(CN(C)C)c(O)c2)cc1O | Active | inactive | inactive | inactive | inactive | inactive | Active | 94.4% | 93.3% |  |  |  |  |  |  |  | growth inhibition (GI) (BaF3 [2]): Active
CN(C)Cc1cc(/C=C/c2ccc(O)c(CN(C)C)c2)ccc1O |  | Active | inactive | inactive | Active | Active | Active | 44.2% | 71.5% | Active | Active | Active | Active | Active | Active | Active | growth inhibition (GI) (HEL [11]): Dose-dependent effect; growth inhibition (GI) (HEL [12]): tde; inhibition of growth at 0.85 µM (HEL [13]): 50%; growth inhibition (GI) (HEL [14]): Active; growth inhibition (GI) (BaF3 [15]): Dose-dependent effect; growth inhibition (GI) (BaF3 [16]): tde; inhibition [17]: Active; Activity (HEL [22]): Active; Activity (HEL [23]): Active
C/C(=C(/C)c1ccc(CN(C)C)c(O)c1)c1ccc(CN(C)C)c(O)c1 | Active | Active | inactive | inactive | Active | Active | Active | 98.4% | 104% | Active | Active | Active | Active | Active | Active | Active | 
C/C(=C(/C)c1ccc(O)c(CN(C)C)c1)c1ccc(O)c(CN(C)C)c1 | Active | inactive | inactive | inactive | Active | Active | Active | 89.1% | 89.1% |  |  |  |  | Active |  |  | 
